Assay [1] deals with T1, Protein cereblon/NAD-dependent protein deacetylase sirtuin-2 (Homo sapiens) (UniProt Q8IXJ6+Q96SW2). In words: Protac activity at CRBN/SIRT2 in human MCF7 cells assessed as SIRT2 degradation at 10 uM by immunoblot analysis. The format is cell-based. The settings on record: TDE = time-dependent effect. The essentials:
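MCF7 cells treated at a fixed concentration (10 or 25 μM) and harvested at several incubation times; SIRT2 level read by immunoblot.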

Assay [2] deals with T2, NAD-dependent protein deacetylase sirtuin-3, mitochondrial (Homo sapiens, UniProt Q9NTG7).
T2 sequence (Q9NTG7 whole entry): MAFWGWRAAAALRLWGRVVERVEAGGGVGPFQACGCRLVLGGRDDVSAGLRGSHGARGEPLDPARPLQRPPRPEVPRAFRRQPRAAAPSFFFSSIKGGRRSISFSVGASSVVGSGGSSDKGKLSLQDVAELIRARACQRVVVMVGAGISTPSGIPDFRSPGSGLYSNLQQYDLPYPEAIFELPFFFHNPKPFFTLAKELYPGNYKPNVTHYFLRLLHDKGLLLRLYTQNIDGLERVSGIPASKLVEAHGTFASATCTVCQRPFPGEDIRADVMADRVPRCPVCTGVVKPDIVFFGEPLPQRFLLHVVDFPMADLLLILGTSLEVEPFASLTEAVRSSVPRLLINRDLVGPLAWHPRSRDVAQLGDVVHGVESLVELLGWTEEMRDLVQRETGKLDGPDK
As to the kind of experiment: Inhibition of human SIRT3 deacetylation activity using H3K9Ac as substrate preincubated for 15 mins in presence of NAD+ followed by substrate addition by HPLC analysis. The gist of the method: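 In vitro sirtuin reaction mixture with compound at a range of concentrations. Compound was preincubated with NAD+ and the enzyme before the substrate peptide was added. IC50 taken from the concentration series.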

Assay [3] deals with T1, Protein cereblon/NAD-dependent protein deacetylase sirtuin-2 (Homo sapiens). In words: Protac activity at CRBN/SIRT2 in human MCF7 cells assessed as inhibition of SIRT2 deacetylation by measuring increase in acetylated-alpha tubulin level at 10 uM measured after 12 hrs by DAPI staining based immunofluorescence microscopic analysis. The format is cell-based. The gist of the method: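 MCF7 cells treated for 12 h with 5 or 10 μM, DMSO as control. Acetyl-α-tubulin (K40) was imaged by immunofluorescence, and fluorescence intensity was quantified and normalized to vehicle.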

For assay [4] the target is unchanged. As to the kind of experiment: Protac activity at CRBN/SIRT2 in human MCF7 cells assessed as SIRT2 degradation at 5 to 10 uM after 48 hrs by immunoblot analysis. It is filed as cell-based. The settings on record: dose microM 5-10, time 48.0 hrs. The essentials: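 Cells exposed to compound at the indicated concentrations for 48 h. SIRT1, SIRT2 and SIRT3 levels were read by immunoblot.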

For assay [5] the target is unchanged. In words: Protac activity at CRBN/SIRT2 in human HEK293T cells stably expressing flag-tagged K-Ras4a assessed as inhibition of SIRT2 defatty-acylation at 1 uM incubated for 42 hrs followed by Alkyne-14 addition and measured after 6 hrs by immunoprecipitation based assay. The format is cell-based. Conditions: HEK-293T. The gist of the method:
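HEK 293T cells stably expressing Flag-K-Ras4a-G12V were treated with 1 μM compound for 42 h, then labelled with 50 μM Alk-14 for 6 h more. Flag-K-Ras4a was immunoprecipitated and a fluorescent dye attached by click chemistry. NH2OH was applied to strip cysteine fatty acylation, and lysine fatty acylation was measured by in-gel fluorescence and quantified relative to DMSO.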

Assay [6] addresses T3, NAD-dependent protein deacetylase sirtuin-2 (Homo sapiens, UniProt Q8IXJ6).
T3 sequence (Q8IXJ6 whole entry): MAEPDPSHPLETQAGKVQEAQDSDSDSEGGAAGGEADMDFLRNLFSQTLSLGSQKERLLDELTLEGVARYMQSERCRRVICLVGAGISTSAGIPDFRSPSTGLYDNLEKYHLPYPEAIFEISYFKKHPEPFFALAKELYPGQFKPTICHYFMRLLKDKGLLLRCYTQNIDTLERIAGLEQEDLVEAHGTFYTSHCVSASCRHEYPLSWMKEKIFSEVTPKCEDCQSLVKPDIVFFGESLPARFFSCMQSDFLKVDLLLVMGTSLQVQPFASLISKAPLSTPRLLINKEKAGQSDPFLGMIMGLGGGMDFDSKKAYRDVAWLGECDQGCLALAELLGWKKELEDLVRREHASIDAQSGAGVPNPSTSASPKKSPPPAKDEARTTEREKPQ
As to the kind of experiment: Inhibition of human SIRT2 deacetylation activity using H3K9Ac as substrate in presence of NAD+ by HPLC analysis.

Another assay concerns MDA-MB-231. As to the kind of experiment: Cytotoxicity against human MDA-MB-231 cells assessed as reduction in cell viability after 72 hrs. The format is functional, cell-based. The gist of the method: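 Cells incubated with compound or thalidomide for 72 h; cell viability read out at the end of exposure.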

In ChEMBL document CHEMBL4725483, “Simultaneous Inhibition of SIRT2 Deacetylase and Defatty-Acylase Activities via a PROTAC Strategy” (ACS Med Chem Lett, 2020) one finds Activity and IC50 data, which are given here for one molecule.

Structures are written as SMILES. Activity calls are given as the source filed them. No cut-off for these calls is given here. Bounds are passed on as bounds.

T1 sequence (Q96SW2 whole entry, looked up, one chain of several): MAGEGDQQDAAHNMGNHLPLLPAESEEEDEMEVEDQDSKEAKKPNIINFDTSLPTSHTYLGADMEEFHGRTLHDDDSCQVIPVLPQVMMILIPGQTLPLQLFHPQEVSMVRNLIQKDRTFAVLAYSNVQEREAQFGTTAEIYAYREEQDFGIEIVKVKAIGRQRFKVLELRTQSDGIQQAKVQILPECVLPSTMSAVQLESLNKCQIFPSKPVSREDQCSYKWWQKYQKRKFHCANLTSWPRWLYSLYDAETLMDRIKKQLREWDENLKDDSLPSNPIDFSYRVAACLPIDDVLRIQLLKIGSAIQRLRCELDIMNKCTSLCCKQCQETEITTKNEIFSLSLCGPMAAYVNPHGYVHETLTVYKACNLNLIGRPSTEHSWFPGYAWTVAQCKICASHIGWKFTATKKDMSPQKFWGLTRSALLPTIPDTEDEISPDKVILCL

By IC50 is commonly meant the concentration needed to halve the response being measured. Regarding `CCCCCCCCCCCCCC(=S)NCCCC[C@H](NC(=O)CCOCCOCCOCCOCCNc1cccc2c1C(=O)N(C1CCC(=O)NC1=O)C2=O)C(=O)Nc1ccccc1` (some centres not stated), the Activity result in assay [1] is “Tde”. Also, the 50% inhibitory concentration (IC50) in assay [2] was more than 83000 nM; in assay [6] it was 93 nM. Also, the result (in assay [3]; in assay [4]; in assay [5]; in the assay with MDA-MB-231) was Active.
